ChEMBL document CHEMBL1153560, “In vitro activities of doripenem and six comparator drugs against 423 aerobic and anaerobic bacterial isolates from infected diabetic foot wounds” (2008)
Converted amounts (≈) assume the structure as drawn.

Assays:
Type in all cases: functional
Prevotella bivia = experiment: Antibacterial activity against Prevotella bivia isolated from patient with diabetic foot infection after 44 to 48 hrs by agar dilution method
Summary of the method: (§1)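 CLSI M11-A7 agar dilution: serial twofold drug dilutions made on the test day and added to molten agar. Spots of 10^5 CFU were applied by replicator, with drug-free control plates inoculated before and after each set. Incubation was 44 to 48 h at 37°C in an anaerobic chamber. MIC was the lowest concentration giving no growth or a marked change in growth versus controls.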

Clostridium cadaveris = experiment: Antibacterial activity against Clostridium cadaveris isolated from patient with diabetic foot infection after 44 to 48 hrs by agar dilution method; summary of the method: as §1
Lacrimispora sphenoides [1] = experiment: Antibacterial activity against Clostridium sphenoides isolated from patient with diabetic foot infection after 44 to 48 hrs by agar dilution method; summary of the method: as §1
Anaerococcus tetradius = experiment: Antibacterial activity against Anaerococcus tetradius isolated from patient with diabetic foot infection after 44 to 48 hrs by agar dilution method; summary of the method: as §1
Enterobacter cloacae = experiment: Antibacterial activity against Enterobacter cloacae isolated from patient with diabetic foot infection assessed as percent resistant isolates after 18 to 24 hrs by broth microdilution method
Summary of the method: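 Aerobes subcultured on Trypticase soy blood agar, then broth microdilution in cation-adjusted Mueller-Hinton broth. Trays prepared in-house with twofold dilutions and stored at −70°C. Overnight colonies suspended to about 5 × 10^5 CFU/ml final. Read after 18 to 24 h at 37°C. QC strains included S. aureus ATCC 29213 and E. coli ATCC 25922.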

[2] = test system: Corynebacterium urealyticum; experiment: Antibacterial activity against Corynebacterium urealyticum isolated from patient with diabetic foot infection assessed as percent resistant isolates after 48 hrs by broth microdilution method
Summary of the method: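 Isolates subcultured on Trypticase soy blood agar. Broth microdilution in cation-adjusted Mueller-Hinton broth with lysed horse blood, using in-house twofold dilution trays stored at −70°C. Inoculum from overnight colonies at about 5 × 10^5 CFU/ml final. Read after 18 to 24 h at 37°C, up to 48 h for some Corynebacterium strains.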

[3] = test system: Staphylococcus haemolyticus; experiment: Antibacterial activity against Staphylococcus haemolyticus isolated from patient with diabetic foot infection after 18 to 24 hrs by broth microdilution method
Streptococcus pyogenes = experiment: Antibacterial activity against Streptococcus pyogenes isolated from patient with diabetic foot infection after 18 to 24 hrs by broth microdilution method
Summary of the method: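 Streptococcal isolates were subcultured on Trypticase soy blood agar. Broth microdilution used cation-adjusted Mueller-Hinton broth with lysed horse blood, in in-house trays of serial twofold drug dilutions stored at −70°C. Overnight colonies were suspended to a final inoculum of approximately 5 × 10^5 CFU/ml. MIC was read after 18 to 24 h incubation at 37°C.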

Bacteroides caccae [4] = experiment: Antibacterial activity against Bacteroides caccae isolated from patient with diabetic foot infection after 44 to 48 hrs by agar dilution method; summary of the method: as §1
Bacteroides ovatus = experiment: Antibacterial activity against Bacteroides ovatus isolated from patient with diabetic foot infection after 44 to 48 hrs by agar dilution method; summary of the method: as §1
[5] = test system: Streptococcus dysgalactiae subsp. equisimilis; experiment: Antibacterial activity against Streptococcus dysgalactiae subsp. equisimilis isolated from patient with diabetic foot infection assessed as percent resistant isolates after 18 to 24 hrs by broth microdilution method
Summary of the method: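 Streptococci subcultured on Trypticase soy blood agar and tested by broth microdilution in cation-adjusted Mueller-Hinton broth with lysed horse blood. In-house twofold dilution trays stored at −70°C. About 5 × 10^5 CFU/ml final inoculum from overnight colonies. Read after 18 to 24 h at 37°C.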

Bacteroides caccae [6] = experiment: Antibacterial activity against Bacteroides caccae isolated from patient with diabetic foot infection assessed as percent resistant isolates after 44 to 48 hrs by agar dilution method
Summary of the method: (§2)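 Agar dilution per CLSI M11-A7. Twofold drug dilutions made on the test day and added to molten agar. Replicator-applied inoculum of 10^5 CFU/spot. Drug-free control plates inoculated before and after each drug set. Incubation at 37°C for 44 to 48 h, anaerobic chamber. MIC taken as the lowest concentration giving no growth or a marked change in growth versus controls.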

Bacteroides stercoris = experiment: Antibacterial activity against Bacteroides stercoris isolated from patient with diabetic foot infection assessed as percent resistant isolates after 44 to 48 hrs by agar dilution method; summary of the method: as §2
Parabacteroides merdae = experiment: Antibacterial activity against Parabacteroides merdae isolated from patient with diabetic foot infection after 44 to 48 hrs by agar dilution method; summary of the method: as §1
Phocaeicola vulgatus = experiment: Antibacterial activity against Bacteroides vulgatus isolated from patient with diabetic foot infection assessed as percent resistant isolates after 44 to 48 hrs by agar dilution method; summary of the method: as §2
[7] = test system: Parabacteroides distasonis; experiment: Antibacterial activity against Parabacteroides distasonis isolated from patient with diabetic foot infection assessed as percent resistant isolates after 44 to 48 hrs by agar dilution method; summary of the method: as §2
[8] = test system: Anaerocolumna aminovalerica; experiment: Antibacterial activity against Clostridium aminovalericum isolated from patient with diabetic foot infection assessed as percent resistant isolates after 44 to 48 hrs by agar dilution method; summary of the method: as §2
Proteus vulgaris = experiment: Antibacterial activity against Proteus vulgaris isolated from patient with diabetic foot infection after 18 to 24 hrs by broth microdilution method
Summary of the method: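 Isolates were subcultured on Trypticase soy blood agar and tested by broth microdilution in cation-adjusted Mueller-Hinton broth. In-house trays of twofold drug dilutions were stored at −70°C. Overnight colonies gave a final inoculum of about 5 × 10^5 CFU/ml. Plates were read after 18 to 24 h at 37°C.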

[9] = test system: Corynebacterium aurimucosum; experiment: Antibacterial activity against Corynebacterium aurimucosum isolated from patient with diabetic foot infection after 48 hrs by broth microdilution method
Summary of the method: (§3)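 Isolates were subcultured on Trypticase soy blood agar. Broth microdilution used cation-adjusted Mueller-Hinton broth with lysed horse blood, in-house trays of twofold drug dilutions stored at −70°C. Colonies from overnight growth gave a final inoculum of about 5 × 10^5 CFU/ml. Trays were read after 18 to 24 h at 37°C, up to 48 h for some strains.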

Corynebacterium jeikeium = experiment: Antibacterial activity against Corynebacterium jeikeium isolated from patient with diabetic foot infection after 48 hrs by broth microdilution method; summary of the method: as §3
[10] = test system: Corynebacterium minutissimum; experiment: Antibacterial activity against Corynebacterium minutissimum isolated from patient with diabetic foot infection after 48 hrs by broth microdilution method; summary of the method: as §3
Corynebacterium striatum = experiment: Antibacterial activity against Corynebacterium striatum isolated from patient with diabetic foot infection after 48 hrs by broth microdilution method; summary of the method: as §3
Lacrimispora sphenoides [11] = experiment: Antibacterial activity against Clostridium sphenoides isolated from patient with diabetic foot infection assessed as percent resistant isolates after 44 to 48 hrs by agar dilution method; summary of the method: as §2
Cutibacterium acnes = experiment: Antibacterial activity against Propionibacterium acnes isolated from patient with diabetic foot infection assessed as percent resistant isolates after 44 to 48 hrs by agar dilution method; summary of the method: as §2
[12] = test system: Peptoniphilus asaccharolyticus; experiment: Antibacterial activity against Peptoniphilus asaccharolyticus isolated from patient with diabetic foot infection assessed as percent resistant isolates after 44 to 48 hrs by agar dilution method; summary of the method: as §2
Anaerococcus vaginalis = experiment: Antibacterial activity against Anaerococcus vaginalis isolated from patient with diabetic foot infection assessed as percent resistant isolates after 44 to 48 hrs by agar dilution method; summary of the method: as §2

Row | SMILES | MIC50 (Prevotella bivia) [µg/mL] | MIC90 (Prevotella bivia) [µg/mL] | MIC50 (Clostridium cadaveris) [µg/mL] | MIC90 (Clostridium cadaveris) [µg/mL] | MIC50 (Lacrimispora sphenoides [1]) [µg/mL] | MIC90 (Lacrimispora sphenoides [1]) [µg/mL] | MIC50 (Anaerococcus tetradius) [µg/mL] | MIC90 (Anaerococcus tetradius) [µg/mL] | Activity (Enterobacter cloacae) [%] | MIC50 [3] [µg/mL] | MIC90 [3] [µg/mL] | MIC50 (Streptococcus pyogenes) [µg/mL] | MIC90 (Streptococcus pyogenes) [µg/mL] | MIC50 (Bacteroides caccae [4]) [µg/mL] | MIC90 (Bacteroides caccae [4]) [µg/mL] | MIC50 (Bacteroides ovatus) [µg/mL] | MIC90 (Bacteroides ovatus) [µg/mL] | Activity [5] [%] | Activity (Bacteroides caccae [6]) [%] | Activity (Bacteroides stercoris) [%] | further results
1 | C[C@@H](O)[C@H]1C(=O)N2C(C(=O)O)=C(SCCNC=N)C[C@H]12 [IMIPENEM ANHYDROUS] | 0.03 (≈ 0.1 µM) | 0.03 (≈ 0.1 µM) | 0.25 (≈ 0.835 µM) | 2 (≈ 6.68 µM) | 0.25 (≈ 0.835 µM) | 2 (≈ 6.68 µM) | ≤ 0.015 | 0.03 (≈ 0.1 µM) | 0 | 0.06 (≈ 0.2 µM) | 16 (≈ 53.4 µM) | ≤ 0.015 | ≤ 0.015 | 0.5 (≈ 1.67 µM) | 1 (≈ 3.34 µM) | 0.5 (≈ 1.67 µM) | 1 (≈ 3.34 µM) | 0 | 0 | 0 | Activity [2]: 30%; MIC50 (Parabacteroides merdae): 0.5 µg/mL (≈ 1.67 µM); MIC90 (Parabacteroides merdae): 1 µg/mL (≈ 3.34 µM); Activity (Phocaeicola vulgatus): 0%; Activity [7]: 0%; Activity [8]: 0%; MIC50 (Proteus vulgaris): 0.5 µg/mL (≈ 1.67 µM); MIC90 (Proteus vulgaris): 4 µg/mL (≈ 13.4 µM); MIC50 [9]: 0.25 µg/mL (≈ 0.835 µM); MIC90 [9]: 32 µg/mL (≈ 107 µM); MIC50 (Corynebacterium jeikeium): 0.25 µg/mL (≈ 0.835 µM); MIC90 (Corynebacterium jeikeium): 32 µg/mL (≈ 107 µM); MIC50 [10]: 0.25 µg/mL (≈ 0.835 µM); MIC90 [10]: 32 µg/mL (≈ 107 µM); MIC50 (Corynebacterium striatum): 0.03 µg/mL (≈ 0.1 µM); MIC90 (Corynebacterium striatum): 0.125 µg/mL (≈ 0.418 µM); Activity (Lacrimispora sphenoides [11]): 0%; Activity (Cutibacterium acnes): 0%; Activity [12]: 0%; Activity (Anaerococcus vaginalis): 0%
2 | C[C@@H](O)[C@H]1C(=O)N2C(C(=O)O)=C(S[C@@H]3CN[C@H](CNS(N)(=O)=O)C3)[C@H](C)[C@H]12 [DORIPENEM] | 0.06 (≈ 0.143 µM) | 0.125 (≈ 0.297 µM) | 0.06 (≈ 0.143 µM) | 1 (≈ 2.38 µM) | 0.06 (≈ 0.143 µM) | 1 (≈ 2.38 µM) | ≤ 0.015 | 0.06 (≈ 0.143 µM) | 0 | 0.5 (≈ 1.19 µM) | 16 (≈ 38 µM) | ≤ 0.015 | ≤ 0.015 | 0.25 (≈ 0.595 µM) | 1 (≈ 2.38 µM) | 0.25 (≈ 0.595 µM) | 1 (≈ 2.38 µM) | 0 | 0 | 0 | MIC50 (Parabacteroides merdae): 0.25 µg/mL (≈ 0.595 µM); MIC90 (Parabacteroides merdae): 1 µg/mL (≈ 2.38 µM); Activity (Phocaeicola vulgatus): 0%; Activity [7]: 0%; Activity [8]: 0%; MIC50 (Proteus vulgaris): 0.125 µg/mL (≈ 0.297 µM); MIC90 (Proteus vulgaris): 0.25 µg/mL (≈ 0.595 µM); MIC50 [9]: 1 µg/mL (≈ 2.38 µM); MIC90 [9]: 8 µg/mL (≈ 19 µM); MIC50 (Corynebacterium jeikeium): 1 µg/mL (≈ 2.38 µM); MIC90 (Corynebacterium jeikeium): 8 µg/mL (≈ 19 µM); MIC50 [10]: 1 µg/mL (≈ 2.38 µM); MIC90 [10]: 8 µg/mL (≈ 19 µM); MIC50 (Corynebacterium striatum): 0.125 µg/mL (≈ 0.297 µM); MIC90 (Corynebacterium striatum): 0.25 µg/mL (≈ 0.595 µM); Activity (Lacrimispora sphenoides [11]): 0%; Activity (Cutibacterium acnes): 0%; Activity [12]: 0%; Activity (Anaerococcus vaginalis): 0%
